Source: PubChem BioAssay
DNMT1 inh: human DNMT1 methyltransferase inhibitors, primary screen, biochemical, molecular beacon, fluorescence, HinP1I cleavage, uHTS | inhibition (reported as % activation of signal), % at 10 µM | DNA (cytosine-5)-methyltransferase 1 (Homo sapiens), P26358 | hit rate 0.83% among 360,000 | AID 588458, 2011; in the data active = inhibition above about 50%
MBD2 inh: inhibitors of MBD2 binding to methylated DNA, primary screen, biochemical, TR-FRET, DNA-binding domain, human | Methyl-CpG-binding domain protein 2 (Homo sapiens), Q9UBB5 | hit rate 0.31% among 370,000 | MBD2 binding to methylated oligonucleotide | inhibition, % at 4.4 µM; in the data active = inhibition above about 13%
Target sequence (Q9UBB5 whole entry, looked up, the tested form may be a part): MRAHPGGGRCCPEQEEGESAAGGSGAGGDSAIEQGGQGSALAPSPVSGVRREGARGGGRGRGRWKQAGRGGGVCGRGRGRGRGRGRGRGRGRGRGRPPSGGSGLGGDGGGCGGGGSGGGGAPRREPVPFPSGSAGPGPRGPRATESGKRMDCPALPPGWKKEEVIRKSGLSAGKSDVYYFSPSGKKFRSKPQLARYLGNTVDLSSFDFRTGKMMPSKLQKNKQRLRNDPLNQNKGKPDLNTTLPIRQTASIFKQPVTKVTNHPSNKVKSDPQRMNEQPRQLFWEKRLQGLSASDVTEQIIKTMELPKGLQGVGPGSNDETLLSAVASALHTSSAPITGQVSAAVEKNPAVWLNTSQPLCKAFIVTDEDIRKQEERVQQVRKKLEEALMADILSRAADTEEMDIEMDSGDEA
NS3 helicase inh: inhibitors of HCV NS3 helicase, primary screen, biochemical, Cy5 molecular beacon fluorescence; Hepatitis C virus NS3 helicase; NS3 helicase DNA unwinding; inhibition, % at 10.9 µM; hit rate 0.56% among 290,000; AID 1800, 2009;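 active = inhibition above the mean of all tested compounds plus 3 SD, set per campaign, cut at about 35% in these data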;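 also: 0% = DMSO wells and 100% = thioflavine S control wells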
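System: NS3 helicase fragment of HCV / Schedule: 1 h at 25 °C / Control set: DMSO alone as 0% and 110 µM thioflavine S as 100% / Reagent: Cy5/quencher beacon DNA duplex and ATP to start / Technique: Cy5 fluorescence / Replication: singlicate / Evaluation: % inhibition of end-to-start signal ratio versus controls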
DSG3 Ab inh: inhibitors of pemphigus antibody binding to DSG3, primary screen, biochemical, bead-based, flow cytometry, scFv-GFP; DSG3-coupled beads, scFv-anti-DSG3-GFP binding; active compounds read low; binding (percent of control), % at 10 µM; hit rate 0.48% among 310,000; AID 588358, 2011;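 active = binding more than 3 SD below its plate's average and above zero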;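 also: hits lower antibody fragment binding to DSG3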
SUMO1 PPI mod: modulators of SUMO1 protein-protein interactions, primary screen, biochemical, uHTS; hit rate 0.33% among 360,000; Small ubiquitin-related modifier 1 (Homo sapiens), P63165; SUMO1 binding to a labelled peptide, TR-FRET, 1 h; inhibition, % at 20 µM
Target sequence (P63165 whole entry, looked up): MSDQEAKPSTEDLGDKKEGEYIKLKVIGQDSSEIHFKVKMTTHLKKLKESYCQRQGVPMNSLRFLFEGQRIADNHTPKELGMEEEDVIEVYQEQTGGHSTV
UHRF1 MBD2 ctr: UHRF1 methylated DNA binding inhibitors, primary screen, counter-screen for MBD2 inhibitor project, biochemical, TR-FRET, human UHRF1, single concentration | E3 ubiquitin-protein ligase UHRF1 (Homo sapiens), Q96T88 | hit rate 0.75% among 370,000 | inhibition, % at 4.4 µM | UHRF1 binding to methylated oligo; in the data active = inhibition above about 21%;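 also: UHRF1 SRA domain binding a hemimethylated CpG hairpin DNA probe; 0% = median of test compound wells and 100% = reference inhibitor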
NS3 helicase cf: HCV NS3 helicase inhibitors, retest, confirmation, biochemical, Cy5 molecular beacon fluorescence, triplicate. inhibition, % at 10.9 µM. NS3 helicase DNA unwinding. hit rate 31% among 1,600. shares compounds with NS3 helicase inh. AID 1943, 2009;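 active = inhibition above the mean of all tested compounds plus 3 SD, cutoff set per campaign, cut at about 36% in these data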
DNA FID counter: compounds displacing fluorescent DNA intercalator, artefact control for HCV NS3 helicase inhibitor project, biochemical, FID fluorescence, triplicate; inhibition, % at 7.9 µM; DNA fluorescent intercalator displacement; hit rate 4% among 1,600; shares compounds with NS3 helicase inh; AID 1945, 2009;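 also: 0% = vehicle and 100% = reference compound; higher means more displacement of ethidium bromide from the DNA hairpin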
An asterisk follows results filed as active. In the library only some 2.5% were active in any assay of this set; here they are far more common. Rule as the data show it, unless noted: active = inhibition above about 37%; inactive = the rest.

How did C/C=C(\C)C(=O)Nc1cccc(C2=NOC3(C2)C[C@@H](C(N)=O)N(C(=O)c2ccccc2C(=O)c2ccccc2)C3)c1 (stereo partly drawn) do in these assays?
DNMT1 inh: -9; MBD2 inh: 4; DSG3 Ab inh: 97; SUMO1 PPI mod: 5; UHRF1 MBD2 ctr: -1

Results for CCCCCC/C(C)=C1/SC(=S)NC1=O ?
DNMT1 inh: 10; MBD2 inh: 3; NS3 helicase inh: 40*; DSG3 Ab inh: 120; SUMO1 PPI mod: -4; UHRF1 MBD2 ctr: 17; NS3 helicase cf: 12; DNA FID counter: 0

How did Cc1c(C(=O)Nc2ccc(C(=O)Nc3ccccc3)cc2)cccc1[N+](=O)[O-] do in these assays?
DNMT1 inh: 1; MBD2 inh: -2; NS3 helicase inh: 8; DSG3 Ab inh: 100; SUMO1 PPI mod: 5; UHRF1 MBD2 ctr: 2

What do the screens show for `CCCC[C@@H](CNC)NC[C@H](NCCCCC1CCCCC1)C(C)C`?
DNMT1 inh: 5; MBD2 inh: 6; NS3 helicase inh: -72; DSG3 Ab inh: 105; SUMO1 PPI mod: -21; UHRF1 MBD2 ctr: 4

What do the screens show for `CNC(=O)c1c(C)[nH]c(=S)c(C#N)c1-c1ccco1`?
DNMT1 inh: 0; MBD2 inh: -4; NS3 helicase inh: 19; DSG3 Ab inh: 100; SUMO1 PPI mod: -7; UHRF1 MBD2 ctr: -2

What do the screens show for `COc1ccc2nc(NCCO)[nH]c2c1`?
DNMT1 inh: -1; MBD2 inh: 0; NS3 helicase inh: -5; DSG3 Ab inh: 99; SUMO1 PPI mod: 4; UHRF1 MBD2 ctr: 1

What do the screens show for `Cc1nn(-c2ccc(Cl)c(Cl)c2)c(C)c1C(=O)O`?
DNMT1 inh: -2; MBD2 inh: 0; NS3 helicase inh: 3; DSG3 Ab inh: 85; SUMO1 PPI mod: -1; UHRF1 MBD2 ctr: 1

Results for Cc1cccc(OCC(=O)Nc2nnc(-c3ccco3)s2)c1 ?
DNMT1 inh: 24; MBD2 inh: 0; NS3 helicase inh: 41*; DSG3 Ab inh: 88; SUMO1 PPI mod: 0; UHRF1 MBD2 ctr: -4; NS3 helicase cf: -17; DNA FID counter: 2

What do the screens show for `CCOC(=O)C1=C(N)n2c(s/c(=C/c3ccco3)c2=O)=C(C(=O)OC)C1c1ccco1` (stereo not drawn)?
DNMT1 inh: 12; MBD2 inh: 1; NS3 helicase inh: 41*; DSG3 Ab inh: 88; SUMO1 PPI mod: 4; UHRF1 MBD2 ctr: 20; NS3 helicase cf: -3; DNA FID counter: 9

How did O=C1CC(c2cccc(Br)c2)C2=C(COC2=O)N1 (stereo not drawn) do in these assays?
DNMT1 inh: 1; MBD2 inh: -2; NS3 helicase inh: 5; DSG3 Ab inh: 112; SUMO1 PPI mod: 0; UHRF1 MBD2 ctr: 3

How did COc1cc(OC)c2c(O)c3c(c(-c4c5c(c(O)c6c(OC)cc(OC)cc46)CO[C@@H](C)[C@H]5O)c2c1)[C@H](O)[C@H](C)OC3 do in these assays?
DNMT1 inh: 100*; NS3 helicase inh: 36*; DSG3 Ab inh: 74*; SUMO1 PPI mod: 13; NS3 helicase cf: 69*; DNA FID counter: -20

Results for COC(=O)c1c(NC(=O)CSc2nc3ccccc3c(=O)n2-c2ccccc2)sc(C)c1C ?
DNMT1 inh: 3; MBD2 inh: 8; NS3 helicase inh: 48*; DSG3 Ab inh: 82; SUMO1 PPI mod: -2; UHRF1 MBD2 ctr: 10; NS3 helicase cf: 10; DNA FID counter: -20

How did O=C(C(Cc1ccccc1)n1cccc1)N1CCN(Cc2ccccc2)CC1 (stereo not drawn) do in these assays?
DNMT1 inh: -2; NS3 helicase inh: 42*; DSG3 Ab inh: 108; SUMO1 PPI mod: 0; NS3 helicase cf: -9; DNA FID counter: 14

What do the screens show for `O=C(/C(=N/N=C/c1ccc(O)c(O)c1O)c1ccccc1)c1ccccc1`?
DNMT1 inh: -30; MBD2 inh: 0; NS3 helicase inh: 49*; DSG3 Ab inh: 77; SUMO1 PPI mod: -15; UHRF1 MBD2 ctr: -3; NS3 helicase cf: 1; DNA FID counter: 27

Results for Cc1ccc(-c2nn3c(C)nnc3s2)cc1NC(=O)c1ccc(-c2cccc(Cl)c2)o1 ?
DNMT1 inh: 17; MBD2 inh: -2; NS3 helicase inh: 60*; DSG3 Ab inh: 100; SUMO1 PPI mod: 3; UHRF1 MBD2 ctr: 6; NS3 helicase cf: -8; DNA FID counter: -27

How did O=C(Nc1cc(S(=O)(=O)Nc2ccc(Cl)cc2)ccc1O)c1ccc(S(=O)(=O)N2CCCCCC2)cc1 do in these assays?
DNMT1 inh: -1; MBD2 inh: 5; NS3 helicase inh: 45*; DSG3 Ab inh: 104; SUMO1 PPI mod: 5; UHRF1 MBD2 ctr: -1; NS3 helicase cf: -26; DNA FID counter: 3

Results for CCOc1ccc(C(=O)Nc2cc(C)c3c(=O)oc4ccccc4c3n2)cc1 ?
DNMT1 inh: 46; MBD2 inh: 4; NS3 helicase inh: -7; DSG3 Ab inh: 101; SUMO1 PPI mod: -45; UHRF1 MBD2 ctr: -1

What do the screens show for `COc1cc(NC(C)CCCNC(C)C)c2ncccc2c1OC` (stereo not drawn)?
DNMT1 inh: -5; MBD2 inh: -7; DSG3 Ab inh: 95; SUMO1 PPI mod: -6; UHRF1 MBD2 ctr: -1

How did COc1ccc(NC(=O)/C(C#N)=C\C=C\c2ccco2)cc1 do in these assays?
DNMT1 inh: -6; MBD2 inh: 2; NS3 helicase inh: 85*; DSG3 Ab inh: 93; SUMO1 PPI mod: 21; UHRF1 MBD2 ctr: 3; NS3 helicase cf: -4; DNA FID counter: 0

Results for CCCNc1c(F)c(F)c2c(C)c3ccccc3nc2c1F ?
DNMT1 inh: -14; MBD2 inh: -7; NS3 helicase inh: 41*; DSG3 Ab inh: 115; SUMO1 PPI mod: -1; UHRF1 MBD2 ctr: -7; NS3 helicase cf: 12; DNA FID counter: -8

How did Cc1cccc(OCC(=O)NC(=S)N2CCCc3ccccc32)c1 do in these assays?
DNMT1 inh: -6; MBD2 inh: 1; NS3 helicase inh: -5; DSG3 Ab inh: 95; SUMO1 PPI mod: -5; UHRF1 MBD2 ctr: -3

What do the screens show for `CC(C)=CCC/C(C)=C/CC/C(C)=C/CC/C(C)=C/CC1=C(C)C(=O)c2ccccc2C1=O`?
DNMT1 inh: -4; MBD2 inh: 3; DSG3 Ab inh: 92; SUMO1 PPI mod: -9; UHRF1 MBD2 ctr: -1
